Laboratory results: ChEMBL document CHEMBL1148485, “Synthesis and biological evaluation of new selective cytotoxic cyclolignans derived from podophyllotoxin” (J Med Chem, 2004)

Tested on: HT-29
Assay: In vitro cytotoxicity against HT-29 (human colon carcinoma) cell line.
Format: functional, cell-based
Conditions: Homo sapiens, HT-29

Row | SMILES | IC50
1 | COC(=O)[C@@H]1C(/C=N/c2cc(C)c(C)cc2N)=Cc2cc3c(cc2C1c1cc(OC)c(OC)c(OC)c1)OCO3 (stereo partly specified) | 200 nM
2 | COC(=O)[C@@H]1C(/C=N/c2ccccc2)=Cc2cc3c(cc2C1c1cc(OC)c(OC)c(OC)c1)OCO3 (stereo partly specified) | 20 nM
3 | CCC/N=C/C1=Cc2cc3c(cc2C(c2cc(OC)c(OC)c(OC)c2)[C@@H]1C(=O)OC)OCO3 (stereo partly specified) | 10 nM
4 | COC(=O)[C@@H]1C(/C=N/c2nccs2)=Cc2cc3c(cc2C1c1cc(OC)c(OC)c(OC)c1)OCO3 (stereo partly specified) | 25 nM
5 | COC(=O)[C@@H]1C(/C=N/CCO)=Cc2cc3c(cc2C1c1cc(OC)c(OC)c(OC)c1)OCO3 (stereo partly specified) | 21 nM
6 | COC(=O)[C@@H]1C(/C=N/c2cc(OC)c(OC)c(OC)c2)=Cc2cc3c(cc2C1c1cc(OC)c(OC)c(OC)c1)OCO3 (stereo partly specified) | 21 nM

Same assay, conditions: ht-29

Row | SMILES | IC50
7 | CC/N=C/C1=Cc2cc3c(cc2[C@@H](c2cc(OC)c(OC)c(OC)c2)[C@@H]1C(=O)OC)OCO3 (stereo in doubt; 5) | 2.2 nM
8 | CC/N=C/C1=Cc2cc3c(cc2[C@@H](c2cc(OC)c(OC)c(OC)c2)[C@@H]1C(=O)OC)OCO3 (stereo in doubt; 11) | 34 nM

Tested on: SK-MEL-28
Assay: Tested in vitro for antineoplastic activity against MEL-28 (human melanoma) tumor cell line
Format: functional, cell-based
Conditions: not given
How it was run: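 MEL-28 cells seeded at 2 × 10^4 cells/well in MEM–10% FCS containing graded compound concentrations. Incubated 4 days at 37 °C, 10% CO2, 98% humidity. Stained with crystal violet and inhibition judged against untreated controls, which were kept in exponential growth. Mean of duplicate wells.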

Row | SMILES | IC50
9 | COC(=O)[C@@H]1C(/C=N/c2cc(C)c(C)cc2N)=Cc2cc3c(cc2C1c1cc(OC)c(OC)c(OC)c1)OCO3 (stereo partly specified) | 900 nM
10 | COC(=O)[C@@H]1C(/C=N/c2ccccc2)=Cc2cc3c(cc2C1c1cc(OC)c(OC)c(OC)c1)OCO3 (stereo partly specified) | 1200 nM
11 | COC(=O)[C@@H]1C(/C=N/c2nccs2)=Cc2cc3c(cc2C1c1cc(OC)c(OC)c(OC)c1)OCO3 (stereo partly specified) | 250 nM
12 | COC(=O)[C@@H]1C(/C=N/CCO)=Cc2cc3c(cc2C1c1cc(OC)c(OC)c(OC)c1)OCO3 (stereo partly specified) | 210 nM
13 | COC(=O)[C@@H]1C(/C=N/c2cc(OC)c(OC)c(OC)c2)=Cc2cc3c(cc2C1c1cc(OC)c(OC)c(OC)c1)OCO3 (stereo partly specified) | 420 nM
14 | CC/N=C/C1=Cc2cc3c(cc2[C@@H](c2cc(OC)c(OC)c(OC)c2)[C@@H]1C(=O)OC)OCO3 (stereo in doubt; 5) | 22 nM

Tested on: A549
Assay: In vitro cytotoxicity against A-549 (human lung carcinoma) cell line.
Format: functional, cell-based
Conditions: Homo sapiens, A549

Row | SMILES | IC50
15 | COC(=O)[C@@H]1C(/C=N/c2cc(C)c(C)cc2N)=Cc2cc3c(cc2C1c1cc(OC)c(OC)c(OC)c1)OCO3 (stereo partly specified) | 900 nM
16 | COC(=O)[C@@H]1C(/C=N/c2ccccc2)=Cc2cc3c(cc2C1c1cc(OC)c(OC)c(OC)c1)OCO3 (stereo partly specified) | 20 nM
17 | CCC/N=C/C1=Cc2cc3c(cc2C(c2cc(OC)c(OC)c(OC)c2)[C@@H]1C(=O)OC)OCO3 (stereo partly specified) | 110 nM
18 | COC(=O)[C@@H]1C(/C=N/c2nccs2)=Cc2cc3c(cc2C1c1cc(OC)c(OC)c(OC)c1)OCO3 (stereo partly specified) | 250 nM
19 | COC(=O)[C@@H]1C(/C=N/CCO)=Cc2cc3c(cc2C1c1cc(OC)c(OC)c(OC)c1)OCO3 (stereo partly specified) | 110 nM
20 | COC(=O)[C@@H]1C(/C=N/c2cc(OC)c(OC)c(OC)c2)=Cc2cc3c(cc2C1c1cc(OC)c(OC)c(OC)c1)OCO3 (stereo partly specified) | 210 nM

Same assay, conditions: a549

Row | SMILES | IC50
21 | CC/N=C/C1=Cc2cc3c(cc2[C@@H](c2cc(OC)c(OC)c(OC)c2)[C@@H]1C(=O)OC)OCO3 (stereo in doubt; 5) | 22 nM
22 | CC/N=C/C1=Cc2cc3c(cc2[C@@H](c2cc(OC)c(OC)c(OC)c2)[C@@H]1C(=O)OC)OCO3 (stereo in doubt; 11) | 110 nM

Tested on: P388
Assay: Tested in vitro for antineoplastic activity against P-388 (lymphoid neoplasm from DBA/2 mouse) tumor cell line
Format: functional, cell-based
Conditions: not given
How it was run: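 P-388 cells seeded at 1 × 10^4 cells/well in MEM–10% FCS containing graded compound concentrations. Incubated 4 days at 37 °C, 10% CO2, 98% humidity. Inhibition scored by inverted microscopy against untreated controls, which were kept in exponential growth. Mean of duplicate wells.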

Row | SMILES | IC50
23 | COC(=O)[C@@H]1C(/C=N/c2cc(C)c(C)cc2N)=Cc2cc3c(cc2C1c1cc(OC)c(OC)c(OC)c1)OCO3 (stereo partly specified) | 900 nM
24 | COC(=O)[C@@H]1C(/C=N/c2ccccc2)=Cc2cc3c(cc2C1c1cc(OC)c(OC)c(OC)c1)OCO3 (stereo partly specified) | 500 nM
25 | CCC/N=C/C1=Cc2cc3c(cc2C(c2cc(OC)c(OC)c(OC)c2)[C@@H]1C(=O)OC)OCO3 (stereo partly specified) | 1100 nM
26 | COC(=O)[C@@H]1C(/C=N/c2nccs2)=Cc2cc3c(cc2C1c1cc(OC)c(OC)c(OC)c1)OCO3 (stereo partly specified) | 200 nM
27 | COC(=O)[C@@H]1C(/C=N/CCO)=Cc2cc3c(cc2C1c1cc(OC)c(OC)c(OC)c1)OCO3 (stereo partly specified) | 210 nM
28 | COC(=O)[C@@H]1C(/C=N/c2cc(OC)c(OC)c(OC)c2)=Cc2cc3c(cc2C1c1cc(OC)c(OC)c(OC)c1)OCO3 (stereo partly specified) | 850 nM
29 | CC/N=C/C1=Cc2cc3c(cc2[C@@H](c2cc(OC)c(OC)c(OC)c2)[C@@H]1C(=O)OC)OCO3 (stereo in doubt; 5) | 1100 nM

Tested on: not listed separately
Assay: Selectivity index is the ratio of IC50 of P-388 cell line to that of HT-29
Format: functional
Conditions: not given

Row | SMILES | Selectivity index
30 | COC(=O)[C@@H]1C(/C=N/c2cc(C)c(C)cc2N)=Cc2cc3c(cc2C1c1cc(OC)c(OC)c(OC)c1)OCO3 (stereo partly specified) | 4.5
31 | COC(=O)[C@@H]1C(/C=N/c2ccccc2)=Cc2cc3c(cc2C1c1cc(OC)c(OC)c(OC)c1)OCO3 (stereo partly specified) | 25
32 | CCC/N=C/C1=Cc2cc3c(cc2C(c2cc(OC)c(OC)c(OC)c2)[C@@H]1C(=O)OC)OCO3 (stereo partly specified) | 110
33 | COC(=O)[C@@H]1C(/C=N/c2nccs2)=Cc2cc3c(cc2C1c1cc(OC)c(OC)c(OC)c1)OCO3 (stereo partly specified) | 8
34 | COC(=O)[C@@H]1C(/C=N/CCO)=Cc2cc3c(cc2C1c1cc(OC)c(OC)c(OC)c1)OCO3 (stereo partly specified) | 10
35 | COC(=O)[C@@H]1C(/C=N/c2cc(OC)c(OC)c(OC)c2)=Cc2cc3c(cc2C1c1cc(OC)c(OC)c(OC)c1)OCO3 (stereo partly specified) | 40
36 | CC/N=C/C1=Cc2cc3c(cc2[C@@H](c2cc(OC)c(OC)c(OC)c2)[C@@H]1C(=O)OC)OCO3 (stereo in doubt; 5) | 500
